Experimental data: the EternaBench riboswitch data

System: MS2 coat protein
Test: apparent Kd, MS2 coat protein; higher = weaker binding; RNA-MaP array; FMN 200 µM where present
Procedure, shortened: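 SNAP-549-labelled MS2 coat protein, doubled from 0.7 or 1.5 nM to 3 µM, was titrated over designs transcribed by stalled E. coli RNA polymerase on Illumina sequencing-chip clusters. Titrations were run without and then with constant ligand in 100 mM Tris-HCl pH 7.5, 80 mM KCl, 4 mM MgCl2, BSA, DTT, yeast tRNA and Tween-20. The apparent Kd is the median of filtered per-cluster fits to green signal normalised to red-channel RNA signal and control-cluster median Fmax.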

[1] = designed as: ON switch for flavin mononucleotide, no ligand
[2] = ligand present: flavin mononucleotide, designed as: ON switch for flavin mononucleotide
[3] = designed as: OFF switch for flavin mononucleotide, no ligand
[4] = ligand present: flavin mononucleotide, designed as: OFF switch for flavin mononucleotide

| Sequence | apparent Kd [1] | apparent Kd [2] | apparent Kd [3] | apparent Kd [4] |
| --- | --- | --- | --- | --- |
| UAAAUACAUGAGGAUCACCCAUGUCAAAAGACAUGAGGAUAUGUACAGUCUUCGGUCUGUACAGAAGGCAUGAAUA | 464 nM | 35 nM |  |  |
| GUAGCAUACCGAGGAUAUUCAUAUAAUAAAUAAACAUGAGGAUCACCCAUGUGGCGAAAGCCUUGGGAGAAGGCGGAAUGCUAC | 647 nM | 37.3 nM |  |  |
| ACGACGAAAGUCGAACGAUGUACGAGAAGGACAUGAGGAUCACCCAUGUUAUCUGUAAUAGACAUGUAGGAUAUCGUACAUCGA |  |  | 8.26 nM | 26.6 nM |
| ACUGUUUGAUUCCUCUUAUACAUGAGGAUCACCCAUGUUAUCGAGGAUAUGCAUUAGAGUGUUUAGCAGAAGGCGAUGUAAUUG |  |  | 6.84 nM | 19.9 nM |
| UUGUUGUGAGUAAGGAUAUGAUGCAGGAAACUGCGUCAGAAGGUACAUGAGGAUCACCCAUGUUAAUUUUGUUU |  |  | 16.8 nM | 23.5 nM |
| AUACUCAUGUAAGGAUAUGCGGCCGUUUCGGCUGCAGAAGGUACUAUAAUACAUGAGGAUCACCCAUGUCUCUCGCAUUGCGAG | 556 nM | 61.4 nM |  |  |
| GCCAUCGCAUGAGGAUAUGCUCCCGUUUCGGGAGCAGAAGGCAUGUCAUAAGACAUGAGGAUCACCCAUGUAGAUAAGAUGGCA | 310 nM | 11.4 nM |  |  |
| AGUUGGCGAGGAUAUACAUGAGGAUCACCCAUGUGAGAGAAAAAAGUGAGAAAGAAAAGUAGAAGGCGCUGACA |  |  | 45.3 nM | 217 nM |
| AGAUGACAAAGUCAUCUUCAACGGACAUGAGGAUCACCCAUGUAGGAUAUGCUACUCAAAGAGUAGCAGAAGGACAUGUGUCUU |  |  | 35 nM | 193 nM |
| UUGGUUGUCGUAGGAUAUGUAGGAUAUUCCUACAUGAGGAUCACCCAUGUUAGCAUGGAAGAAGGACAGAAGGACGAUGACCAU | 1010 nM | 16.9 nM |  |  |
| UGUCGGAAGUAGAAGGGUAUGACAUGAGGAUCACCCAUGUGAUUUGGGUAUACAGGAUAUGCUUAUAUAUAUGAUUAAAUUAUU |  |  | 451 nM | 248 nM |
| CCGGAAACGGGUAGCUGACAUGAGGAUCACCCAUGUGUUUCACAGGAUAUGGAUCCUAAUUGGAUCCAGAAGGGUGUCAGCUAC | 1040 nM | 157 nM |  |  |
| UUAAAUCAUGUAGGAUAUGCAUGGCGAAGCUACGCAGAAGGACAUGAGGAUCACCCAUGUUAUAGCUACCGAUAAAGGUGGCAA |  |  | 84.3 nM | 214 nM |
| AGAGCCGGCACCGAGGAUAUUCAUAUUAAAACAUGAGGAUCACCCAUGUAGGCCAGAAGGCCUUGGGAGAAGGCGGAUCGGCUCG | 707 nM | 39.5 nM |  |  |
| AAUAACAGAGGAUAUACUGUUUUAUGUGUUUAUUGUUUUGAACAUGAGGAUCACCCAUGUAGAAGGCUGAAUAA |  |  | 22.6 nM | 23.2 nM |
| GGAGACCUCACAGGAUAUGCUGGACUUUGUCCAGCAGAAGGGUGAACAUGAGGAUCACCCAUGUGGUCUUCCAAAAUAUUUAAU | 693 nM | 280 nM |  |  |
| AAACAUGUCCGAGGAUAUCUGGAAACAUUUUCAAGAGAAGGCGGACAUGAGGAUCACCCAUGUCUCUCCUCAUCAAGUACAAAU |  |  | 7.33 nM | 46.3 nM |
| AAAAAACAUGAGGAUCACCCAUGUGAGGAUAUGAUGCGAAUAAAGAAAGAAGAAAGCAUCAGAAGGCACAUAUG |  |  | 86.6 nM | 254 nM |
| AUGCCUAAUGAGAAGGUGUGUAUAAAUUAUAUACAAGGAUAUCGGUCAAGCAUGAAAACAUGAGGAUCACCCAUGUUAAGGCAU | 7.77 nM | 6.72 nM |  |  |
| GACAGUGCUAAUAAAUAAGAUCUACAUGAGGAUCACCCAUGUAAGGAUAUCGUCAGGAAUACUGACGAGAAGGUACAUGCACUG |  |  | 15.4 nM | 26.2 nM |
| GAGUGACAUGAGGAUCACCCAUGUGAGGAUAUCGGACGGACCUUGUUAGCUUCCGCCGCGAGAAGGCACAUCGG |  |  | 208 nM | 34.5 nM |
| GGUGUCGCAUGAGGAUAUGGUCAGCUUUGCUGACCAGAAGGCAUGUCAAUAGACAUGAGGAUCACCCAUGUAGUUAAGACACCA | 739 nM | 48.2 nM |  |  |
| UGCAUGUAAGGAUAUGCAUCCGCCAACGAACCGGCGGCACAGCAGAAGGUACAUGAGGAUCACCCAUGUGUCCC |  |  | 34.8 nM | 195 nM |
| AAGUUAGGGAGAGGAUAUUGACAUGAGGAUCACCCAUGUAUUUGGGAGUGUUUACUGAAUUCUUACGAGAAGGCUUACGAAAUU |  |  | 344 nM | 259 nM |

| Sequence | apparent Kd [1] | apparent Kd [2] | apparent Kd [3] | apparent Kd [4] |
| --- | --- | --- | --- | --- |
| AUAGCCGGGAGGUAAACUCGUGCGGCAGAAGGGUGAUACUGGACAUGAGGAUCACCCAUGUGCACACAGGAUAUGCCCGCGAGC | 159 nM | 33.3 nM |  |  |
| GCUAUCGCAUGAGGAUAUGGUCAGCUUUGCUGACCAGAAGGCAUGUCAUAAGACAUGAGGAUCACCCAUGUAGUUAAGAUAGCA | 840 nM | 50.5 nM |  |  |
| GCUGCAUAGGCAGGAUAUGCAAAAGCAGAUGCAAAGCAUCUGCAAAAUACAUGAGGAUCACCCAUGUAGAAGGGCCUGUGCAGU |  |  | 23.1 nM | 20.6 nM |
| UUGGACGUCGUAGGAUAUGUACGAUAUUCCUACAUGAGGAUCACCCAUGUUGACAUGGAAGAAGGACAGAAGGACGAUGUCCAU | 5.5 nM | 4.87 nM |  |  |
| UGCAUGUAAGGAUAUGCAUCCGCCGGCGAACCGGCGCCACAGCAGAAGGUACAUGAGGAUCACCCAUGUGUCCC |  |  | 18.8 nM | 51.6 nM |
| GUCGUGCAGCUUUGCUGUACGAGUACAUGAGGAUCACCCAUGUAGGAUAUGGUACGCUUUGCGUGCCAGAAGGACGUGCGUUGG |  |  | 48 nM | 134 nM |
| AAAGAAGCACUUGGAACCGGACAAUGAGAAGGCCACGCACAUGAGGAUCACCCAUGUAAAGCUAUGGAGGAUAUCAUGAUGGAU | 46.4 nM | 6.73 nM |  |  |
| AAUGGCUAGCGCUCUGGAACUGCACAGGAUAUGAAGAGCUACAUGAGGAUCACCCAUGUUUAAAAUCAGAAGGGUGAGUAUCAG | 166 nM | 16.2 nM |  |  |
| AGAUUGAAUGAGGAUAUCGAAGCGGGUACGAAGCGAGAAGGCAUGACAUGAGGAUCACCCAUGUAGUGUGGGUU |  |  | 465 nM | 435 nM |
| AAGGAGUGAGGAUAUGCUGCUCGUCACUUGCGUGAUGAGUAGCAGAAGGCACAUGAGGAUCACCCAUGUAAAGA |  |  | 44.9 nM | 54.5 nM |
| GUCUUGUUAGGAUAUCUUACUUUUGCAUCAUAGUAACCAUUGGAGAAGGGACAUGAGGAUCACCCAUGUUUGGU |  |  | 34.6 nM | 30 nM |
| AAGAUGUCAGGAUAUGCUGCUCGUCACUUGCGUGAUGAGUAGCAGAAGGGACAUGAGGAUCACCCAUGUAAAGA |  |  | 154 nM | 244 nM |
| UUAAGUCAUGUAGGAUAUCCGAGGCGAAGCGUUGGAGAAGGACAUGAGGAUCACCCAUGUUCUAGCGUCUGAGUACAGAUGCAG |  |  | 29.5 nM | 94.7 nM |
| GUAGCUAUCGGAGGAUAUUCAUACCGGAUACGGACAUGAGGAUCACCCAUGUGCCGAAAGGCUUGGGAGAAGGCCGAUAGCUAC | 108 nM | 16.9 nM |  |  |
| GAUUACAAGUAAGGAUAUGUAUAUGAAACAUAUACAGAAGGUACAUGAGGAUCACCCAUGUUCUUGCAAAGCGAAUAUGUAAUC |  |  | 17.3 nM | 21 nM |
| GUCAUCGCAUGAGGAUAUGGCACCGUUUCGGUGCCAGAAGGCAUGUCAAAUGACAUGAGGAUCACCCAUGUAGUUAAGAUGGCA | 229 nM | 17 nM |  |  |
| ACUAUACGAGGAUAUGCUGUCAAUACUCCGGAGUUAGUAUGACAUGAGGAUCACCCAUGUAGAAGGCGUAUACU |  |  | 26.7 nM | 19.6 nM |
| UGCUGUGUCAGAGGAUAUACAUCAAUAAUCCAUUGCAAAUAGCGAUGGACAUGAGGAUCACCCAUGUAGAAGGCUGUCACAGCA |  |  | 111 nM | 384 nM |
| GUAGCUAUCGGAGGAUAUUCAUAGCGGAAACGGACAUGAGGAUCACCCAUGUGGCUAAAGCCUUGGGAGAAGGCCGAUAGCUAC | 25.8 nM | 6.64 nM |  |  |
| GAUUAAUGCAAGGAUAUGCUAUUAUUUUAUUUUGCAGAAGGUGCAACAUGAGGAUCACCCAUGUUGGAGGGUAU |  |  | 19.8 nM | 29.8 nM |
| UUGGACGUCGUAGGAUAUGUAGGAUAUUCCUACAUGAGGAUCACCCAUGUUGACAUGGAAGAUGGACAGAAGGACGAUGUCCAU | 983 nM | 42.1 nM |  |  |
| UAAAUGUGAGGAUAUCAGGUGUGCUAGAGAACUGGUACAUCUGAGAAGGCACAUGAGGAUCACCCAUGUUCUUC |  |  | 39 nM | 207 nM |
| CAGGUAGCUACAGGAUAUACACAGCUCAGUAAACUGAGCAAAACAACUACAUGAGGAUCACCCAUGUAGAAGGGUAGCUGCCUG |  |  | 17 nM | 17.1 nM |
| GUAAGUCAUGUAGGAUAUCCGAGGCGAAGCGUUGGAGAAGGACAUGAGGAUCACCCAUGUUCUAGCGUCUGAGUACAGAUGCAG |  |  | 29.4 nM | 104 nM |
